Runt-SMMHC FRET: inhibitors of RUNX1 Runt–CBFb-SMMHC binding, primary screen, biochemical, FRET, Cerulean-Runt, Venus-CBFb-SMMHC, uHTS. Runt-related transcription factor 1 (Homo sapiens) + Core-binding factor subunit beta …. Cerulean-Runt/Venus-CBFb-SMMHC FRET ratio 530/480, 1 h. inhibition, % at 20 µM. hit rate 0.74% among 220,000. AID 1434, 2008;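 active = mean inhibition across duplicate retests at 20 µM reaching about 50%, limit read from the data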;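 also: 0% = DMSO wells and 100% = wells with excess untagged CBFb-SMMHC; inhibitors lower the FRET ratio by blocking Runt binding to CBFb-SMMHC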
EBV gp42 block: Epstein-Barr virus gp42 inhibitors, primary screen, biochemical, uHTS, fluorescence polarization; Glycoprotein 42 (Epstein-Barr virus (strain AG876)), Q1HVG2; Fluorescence polarization binding assay, mP read-out; inhibition, % (tested at 21.74 µM); hit rate 0.42% among 220,000; AID 1085, 2008; in the data active = inhibition above about 50%
MEX-5 binding: MEX-5 zinc finger RNA-binding disruptors – biochemical, C. elegans, fluorescence polarization, MLPCN library, primary screen. hit rate 0.38% among 300,000. activity score (negative = inhibition of binding), % at 10 µM. Zinc finger protein mex-5 (Caenorhabditis elegans), Q9XUB2. MEX-5/FITC-TCR2 RNA binding; stronger effect = lower value;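 active = inhibition past about -25% in most replicates, and total fluorescence under double the plate's negative control median, limit read from the data; inconclusive = replicates evenly split on the limit, or fluorescence at least double controls; inactive = too little inhibition in most replicates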;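 also: 0% = DMSO and -100% = 5 µM competing unlabeled TCR2 RNA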
LANA-H2B inh: blockers of LANA interaction with H2A/H2B – biochemical, FP readout, HTS, primary screen; Protein LANA1 (Human herpesvirus 8 type P (isolate GK18)), Q9QR71; cell-free LANA-H2A/H2B peptide, fluorescence polarization; inhibition, % (concentration not given with the values); hit rate 0.6% among 320,000; AID 2629, 2010; in the data active = inhibition mostly above about 10%, no sharp cut-off; inactive = mostly below about 6.7%
Target sequence (Q9QR71 whole entry, looked up): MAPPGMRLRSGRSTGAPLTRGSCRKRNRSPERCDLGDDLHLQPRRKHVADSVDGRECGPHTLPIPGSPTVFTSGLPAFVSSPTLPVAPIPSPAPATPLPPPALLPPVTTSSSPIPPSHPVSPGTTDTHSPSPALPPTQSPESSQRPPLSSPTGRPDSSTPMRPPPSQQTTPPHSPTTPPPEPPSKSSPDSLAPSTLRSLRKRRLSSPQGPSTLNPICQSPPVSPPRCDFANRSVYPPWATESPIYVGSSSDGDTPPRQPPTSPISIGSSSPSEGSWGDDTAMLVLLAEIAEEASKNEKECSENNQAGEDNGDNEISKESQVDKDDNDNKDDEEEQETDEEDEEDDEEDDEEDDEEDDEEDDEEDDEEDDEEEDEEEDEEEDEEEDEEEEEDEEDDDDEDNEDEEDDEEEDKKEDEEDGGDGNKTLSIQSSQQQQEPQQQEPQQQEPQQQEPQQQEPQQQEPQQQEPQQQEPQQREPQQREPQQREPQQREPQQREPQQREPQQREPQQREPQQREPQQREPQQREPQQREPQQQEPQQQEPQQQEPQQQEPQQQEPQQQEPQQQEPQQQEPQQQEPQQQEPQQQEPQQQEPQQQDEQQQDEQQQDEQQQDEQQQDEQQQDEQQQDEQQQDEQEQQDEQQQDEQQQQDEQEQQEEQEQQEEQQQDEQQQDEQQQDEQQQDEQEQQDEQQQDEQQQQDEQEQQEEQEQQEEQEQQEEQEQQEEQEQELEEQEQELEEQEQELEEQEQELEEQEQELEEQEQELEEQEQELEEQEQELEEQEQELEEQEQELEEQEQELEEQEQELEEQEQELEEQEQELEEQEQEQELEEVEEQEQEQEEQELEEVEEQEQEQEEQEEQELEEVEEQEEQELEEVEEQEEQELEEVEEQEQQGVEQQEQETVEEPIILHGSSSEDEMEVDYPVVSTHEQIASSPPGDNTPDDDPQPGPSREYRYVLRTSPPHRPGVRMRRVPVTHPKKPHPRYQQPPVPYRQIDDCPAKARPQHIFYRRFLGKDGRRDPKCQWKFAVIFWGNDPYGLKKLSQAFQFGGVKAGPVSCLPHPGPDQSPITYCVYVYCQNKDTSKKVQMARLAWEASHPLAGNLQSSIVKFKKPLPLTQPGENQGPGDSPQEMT
RanGTP-Imp inh: inhibitors of RanGTP-importin-beta interaction, primary screen, biochemical, FRET, CFP-Ran, YFP-importin-beta, homogeneous. Ran GTPase (GTP-bound) - importin-beta complex. cell-free CFP-Ran/YFP-importin-beta FRET ratio. inhibition, % (test concentration not listed). hit rate 1.1% among 300,000. AID 2216, 2009;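 active = more than half of the replicate wells show a fall in the fluorescence ratio signal beyond about 16%, limit read from the data, passing the limit was not always enough; inconclusive = exactly half of the replicate wells pass the set limit; inactive = fewer than half of replicates pass the limit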;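 also: 0% = DMSO wells and 100% = Ran loaded with GDP instead of GTP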
Runt-CBFb FRET: inhibitors of RUNX1 Runt–CBFb binding, primary screen, biochemical, FRET, Cerulean-Runt, Venus-CBFb, uHTS | Runt-related transcription factor 1 (Homo sapiens) + Core-binding factor subunit beta … | Cerulean-Runt/Venus-CBFb FRET ratio 530/480, 1 h | inhibition, % at 20 µM | hit rate 0.46% among 220,000;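 active = inhibition over about 50% at 20 µM in the single-dose screen, limit read from the data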;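 also: 0% = DMSO wells and 100% = excess unlabeled CBFb competitor control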
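test system = Cerulean-Runt domain fusion protein, energy donor | probe or stimulus = Venus-CBFb binding partner, 100 nM | incubation = two 1 h room-temperature incubations shielded from light | detection = fluorescence energy transfer, 422 nm excitation, 530/480 nm emission | measure = loss of energy transfer signal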
Runt-CBFb TRFRET: inhibitors of RUNX1 Runt–CBFb binding, biochemical, TR-FRET. shares compounds with Runt-CBFb FRET. TR-FRET RUNX1 Runt domain-CBFb binding. inhibition, % at 20 µM. hit rate 20% among 480. AID 1502, 2009; in the data active = inhibition above about 40%
An asterisk follows results filed as active; u = inconclusive; x = no result shown. This is a sample that favours compounds with a hit; in the whole collection about 2.4% have one here.

SMILES | Runt-SMMHC FRET | EBV gp42 block | MEX-5 binding | LANA-H2B inh | RanGTP-Imp inh | Runt-CBFb FRET | others
CCCCCn1c(=O)c(C(=O)NCc2ccco2)c(O)c2ccccc21 | 2.6 | -20.7 | 1.9 | 3.2 | 1.2 | 0.8
CCOC(=O)c1c(NS(=O)(=O)c2ccccc2)n(CCCOC)c2nc3ccccc3nc12 | 10.3 | 15.4 | -26.5* | 0.9 | 105.9* | 0.3
C=CCn1cc(C=C2C(=O)NC(=O)NC2=O)c2ccccc21 | x | x | -37.3* | -3.6 | 2.0 | x
COc1ccc(CCNC(=O)COC(=O)Cc2ccccc2)cc1 | 0.2 | -4.6 | -1.0 | -6.5 | 0.5 | -1.8
CCCNC(=O)c1c(N)n(Cc2ccco2)c2nc3ccccc3nc12 | 58.7* | 2.2 | -1.7 | -5.4 | 93.0* | 52.4* | Runt-CBFb TRFRET=22.7
CCN(CC(=O)Nc1ccc(NC(C)=O)cc1)C(=O)CSC(c1ccccc1)c1ccccc1 | x | x | x | -9.5 | x | x
O=C(NCCO)c1nsnc1NCCCl | -6.6 | -5.2 | -1.8 | 2.5 | -1.3 | 55.8* | Runt-CBFb TRFRET=25.3
C[C@]12CC[C@@H](O)CC1=CC(=O)C1C2CC[C@]2(C)C(=O)CCC12 (stereo partly specified) | x | x | x | -1.1 | x | x
COCCNC(=O)c1c(NC(=O)c2ccc(Br)o2)n(Cc2ccccc2)c2nc3ccccc3nc12 | x | -86.8 | -14.8 | 0.4 | 58.4* | 15.8
CCCCCn1c(NC(=O)c2ccco2)c(C(=O)OCC)c2nc3ccccc3nc21 | 102.0* | -2.8 | -5.4 | 2.2 | 79.4* | 30.4
CN(C)N=O | x | x | x | 48.8* | x | x
O=C(COC(=O)c1cccc(O)c1)Nc1ccc(Cl)cc1C(=O)c1ccccc1 | 0.8 | 6.6 | -1.7 | -7.5 | 2.3 | 2.2
C[C@]12CC[C@@H]3c4ccc(O)c(O)c4CC[C@H]3[C@@H]1CC[C@@H]2O | 66.2* | -14.8 | -0.4 | -3.7 | u | 54.5* | Runt-CBFb TRFRET=51.9*
CCCN(CCC)C1Cc2cc(OC)c(OC)cc2C1 | x | x | 4.2 | -3.5 | -0.7 | x
C[N+]12CCC(CC1)C(C(O)(c1ccccc1)c1cccs1)C2 (stereo unspecified) | 7.1 | -32.3 | -2.9 | 2.3 | 4.3 | -1.5
CN1CCN(c2cc(N3CCCCCC3)c(F)cc2[N+](=O)[O-])CC1 | -2.1 | -10.3 | -1.2 | 4.8 | u | -6.8
COC(=O)c1c(C)n(Cc2ccco2)c2ccc(O)cc12 | 0.2 | -3.5 | -1.8 | 0.4 | -3.8 | 3.4
COCCOC(=O)c1c(N)n(Cc2ccc(OC)cc2)c2nc3ccccc3nc12 | 105.2* | 12.0 | -0.2 | 9.2 | 8.5 | 51.6* | Runt-CBFb TRFRET=30.9
COc1cc(O)c(C(=O)O)c(-c2cc(O)c(O)cc2C)c1 | 58.4* | -9.6 | -62.1* | -0.3 | 1.0 | 19.3
CN1C(=O)C(c2ccc([N+](=O)[O-])cc2[N+](=O)[O-])C(=O)N(C)C1=O | x | x | -2.2 | -0.5 | 7.3 | x
O=C(Nc1ccc(F)cc1)N1CC2CC(C1)c1cccc(=O)n1C2 (stereo unspecified) | -4.3 | -14.5 | 3.3 | 3.2 | 21.4* | x
CN(C)CCSCc1nnc2n1-c1ccc(Cl)cc1C(c1ccccc1Cl)=NC2 | x | x | -1.1 | -2.3 | -0.2 | x
Cn1cc(/C=C2\C(=O)NC(=O)N(c3ccccc3)C2=O)c2ccccc21 | x | x | -82.5* | -10.5 | 1.9 | x
O=C(O)CCC(=O)NCCC1=c2ccccc2=N/C1=C\c1c(O)n(Cc2ccc(F)cc2)c(=S)[nH]c1=O | 57.7* | 81.6* | -1.2 | 1.6 | 1.3 | 14.4
O=C(Nc1ccccc1)N1CC2CC(C1)c1cccc(=O)n1C2 (stereo unspecified) | -2.4 | 2.9 | -4.9 | 4.5 | 8.1 | 0.4
SMILES | Runt-SMMHC FRET | EBV gp42 block | MEX-5 binding | LANA-H2B inh | RanGTP-Imp inh | Runt-CBFb FRET | others
COCCCNC(=O)c1c(NC(=O)c2ccco2)n(Cc2ccccc2)c2nc3ccccc3nc12 | x | -47.2 | -10.4 | -7.2 | 44.0* | 42.2
O=S1(=O)CC2(N3CCOCC3)CCCCCCC21 (stereo unspecified) | 1.0 | -11.5 | -1.2 | -0.6 | u | 79.5* | Runt-CBFb TRFRET=-9.7
COc1ccc(CC(=O)N2C[C@H]3C[C@@H](C2)c2cccc(=O)n2C3)cc1 | x | x | 1.8 | -1.9 | 6.1 | x
Cc1ccc(-n2c(O)c(/C=N/N3CCCCC3c3cccnc3)c(=O)[nH]c2=S)cc1 (stereo unspecified) | 6.0 | -47.8 | -2.3 | -4.3 | 0.6 | 4.2
O=C(Nc1ccc(F)c([N+](=O)[O-])c1)N1C[C@H]2C[C@@H](C1)c1cccc(=O)n1C2 | x | x | -2.8 | 2.8 | -1.6 | x
CCOC(=O)c1c(C)n(CCOC)c2ccc(O)cc12 | -0.1 | 2.0 | 1.6 | 2.1 | -1.2 | -0.3
Cn1c(O)c(/C=N/NC(=O)c2ccncc2)c(=O)[nH]c1=S | 70.7* | -26.2 | -11.4 | -2.0 | 6.4 | 32.1
COC(=O)C1=C(c2cc3ccccc3s2)C[C@@H]2CC[C@H]1N2C(=O)N1CCCCC1 | x | x | -2.2 | -1.1 | -0.7 | x
CCCCOC(=O)c1ccccc1C(=O)OCCCC | x | x | x | -2.2 | x | x
CCCCn1c(O)c(/C=N/NC(=O)c2ccncc2)c(=O)[nH]c1=S | 82.5* | -22.0 | 5.3 | 2.3 | 4.9 | 61.7*
O=C(Cn1cc(C=C2C(=O)NC(=O)NC2=O)c2ccccc21)NCC1CCCO1 (stereo unspecified) | x | x | -36.3* | 17.5* | 5.4 | x
O=C1NC(=O)C(=Cc2cn(CCOc3ccc4c(c3)OCO4)c3ccccc23)C(=O)N1 | -306.2 | 16.6 | -55.4* | 6.3 | -18.8 | -147.4
Cc1c(CC(=O)N2C[C@H]3C[C@@H](C2)c2cccc(=O)n2C3)c(=O)oc2c(C)c(O)ccc12 | x | x | -0.7 | -0.6 | 70.6* | x
Cc1c(CC(=O)N2C[C@H]3C[C@@H](C2)c2cccc(=O)n2C3)c(=O)oc2cc(O)c(Cl)cc12 | x | x | -0.3 | -9.5 | 75.4* | x
COC(=O)C1=C(c2ccc(C(C)=O)cc2)C[C@@H]2CC[C@H]1N2C(=O)NCCO | x | x | x | -0.9 | x | x
COCCCn1c(N)c(C(=O)OCCOC)c2nc3ccccc3nc21 | 116.1* | -2.0 | -0.6 | -5.8 | u | 81.0* | Runt-CBFb TRFRET=25.0

Assay outcomes as filed in PubChem.
